Published values gathered from unrelated publications.
Target: Serine/threonine-protein kinase pim-3 (PIM3, Homo sapiens, UniProt Q86V86)

C1=C/COCc2cc(ccc2OCCN2CCCC2)Nc2nccc(n2)-c2cccc(c2)COC/1 — remaining binding (binding; 0.1 µM): 97%
C#Cc1cnc(Nc2ccnc(CO)c2)nc1Nc1ccccc1S(C)(=O)=NC#N (stereo not shown) — remaining signal (cell-free assay; 1 µM): 80%
CC(C)S(=O)(=O)c1ccc2nccc(Nc3ccc4sc(C5CCCC5)nc4c3)c2c1 — activity vs control (enzyme activity, inhibitor; 1 µM): 104%
C=CC(=O)N1CCC[C@@H](n2nc(-c3ccc(Oc4ccccc4)cc3)c3c(N)ncnc32)C1 — inhibition (enzyme activity, inhibitor; 1 µM): 0%
COc1ccc2[nH]c3c4[nH]c5ccc(OC)cc5c4c4c(c3c2c1)C(=O)NC4=O — remaining binding (binding; 1 µM): 2.6%
C=CC(=O)N1CCC([C@@H]2CCNc3c(C(N)=O)c(-c4ccc(Oc5ccccc5)cc4)nn32)CC1 — inhibition (enzyme activity, inhibitor; 1 µM): 2%
CCCCC(=O)Nc1ccc(-c2ccc3ncn(CCC)c(=O)c3c2)cn1 — remaining binding (binding, competition with immobilised ligand; 0.5 µM): 93%
COc1ccc2oc(-c3ccc4nc(N)oc4c3)c/c(=N\c3ccccc3NC(=O)CCN)c2c1 — remaining binding (binding; 1 µM): 110%
C[C@H]1CC[C@H](n2c3cnccc3c3cnc(Nc4ccc5c(n4)CCN(C(=O)CO)C5)nc32)CC1 — remaining signal (cell-free assay; 1 µM): 31%
N#Cc1ccc(NC(=O)Nc2ccccc2)cc1 — remaining binding (cell-free assay, competition with immobilised ligand; 25 µM): 74%
